Experimental data taken from paper PMC8177775 (Cancer Science, 2021).

Columns and labels:
[1] = system: six human cancer cell lines; conditions: cited from earlier work
[2] = system: human osteosarcoma xenografts; conditions: human osteosarcoma xenografts in nude mice; cited from earlier work
[3] = system: macrophage inhibitory cytokine‐1 (MIC‐1) levels in serum; assay: Serum MIC-1; type: in vivo, human
Method in brief: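 Serum was drawn on cycle 1 day 1 before dosing and 6 h post dose, and on days 2, 8, 15 and 21, during oral QD dosing on days 1–21 at 60, 90 or 120 mg. MIC-1 (GDF-15) was quantified by quantitative sandwich ELISA for human GDF-15. Change from baseline was summarized by cohort using descriptive statistics.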

## CC1(C)CCC2(CC1)N[C@@H](C(=O)N[C@@H]1CC[C@@H](C(N)=O)OC1)[C@H](c1ccnc(Cl)c1F)[C@]21C(=O)Nc2cc(Cl)ccc21 [milademetan, Milademetan]
[1]
  Growth of cancer cells harboring wild-type p53: inhibits the growth
[2]
  Tumor growth of xenografts: suppresses tumor growth
[3]; 60-mg cohort
  Increase of MIC-1 levels from baseline to day 21, mean (SD): 2175.7 (1677.40) pg/mL
[3]; 90-mg cohort
  Increase of MIC-1 levels from baseline to day 21, mean (SD): 9514.5 (6812.78) pg/mL
[3]; 120-mg cohort
  Increase of MIC-1 levels from baseline to day 21, mean (SD): 7930.5 (7636.72) pg/mL
[3]; all cohorts
  Mean MIC-1 levels after administration: increased from baseline in all cohorts
